Beta apoptosis = beta cell apoptosis inhibition; 0.8% of 300,000 active; protection from apoptosis, % (test concentration not listed); INS-1E cytokine-induced death, ATP luminescence, 48 h; percent of positive-control rescue, neutral wells zero; AID 435005;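 active = Every replicate reaches about 75%, or at least half do and their mean reaches it too, limit read from the data; inconclusive = At least half of replicates reach the limit but their mean does not; inactive = Under half of replicates reach the limit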;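 also: 0% = cytokine-treated negative control wells and 100% = positive control rescue; higher means more ATP so stronger rescue from cytokine killing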
T cruzi repl = blocks replication of Trypanosoma cruzi | 1.4% of 300,000 active | inhibition, % (concentration not given with the values) | T. cruzi beta-gal in NIH3T3, luminescence, 90 h;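 active = mean inhibition across valid replicates above about 55%, limit read from the data; inconclusive = mean below that limit but half or more replicates reach it; inactive = mean below it, under half of replicates reach it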;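 also: signal also drops with host cell toxicity which is not excluded here; 0% = plate median of DMSO wells and 100% = zero luminescence signal; higher percent means less beta-gal luminescence so fewer parasites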
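Read-out: Parasite load inhibition, % | Test system: Mouse NIH/3T3 fibroblasts infected with β-gal-expressing T. cruzi Tulahuen C4 | Amount: 5,000 cells/well | Medium: DMEM, 2% fetal bovine serum | Signal: GalScreen β-gal luminescence, detergent lysis, 60 min | Timing: 3 h attach, ≥90 h co-culture | Also added: Tulahuen C4 trypomastigotes, 5000/well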
Mdm2 MdmX PPI = inhibitors of human Mdm2/MdmX interaction. O15151+Q00987. SaOS-2 split-luciferase Mdm2/MdmX complementation, luminescence. inhibition, % at 8 µM. 3% of 330,000 active. AID 485346;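 active = inhibition of at least 50% at 8 µM in the primary screen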
Calb FLC = affects C. albicans growth with fluconazole. C. albicans CaCi-2 (fluconazole-resistant clinical isolate) + fluconazole, Alamar Blue growth, 48 h. 0.57% of 300,000 active. growth inhibition, % (concentration not given with the values);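 active = growth inhibition above about 58% in most replicates, limit read from the data, passing the limit was not always enough; inconclusive = exactly half the replicates above a set limit; inactive = most replicates below a set limit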;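 also: all wells also contain fluconazole at 8 µg/ml as a sub-toxic cotreatment; 0% = median of DMSO wells and 100% = median of geldanamycin control wells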
CSC inhib = cancer stem cell inhibition; cancer stem cell-like cells viability, luminescence; inhibition, % at 7.5 µM; 1.1% of 300,000 active; in the data active = inhibition above about 75%; inconclusive = no clear call, values can overlap the other calls; tested in HMLE shEcad cells
SKKanGAS inh = inhibitors of SKKanGAS S. pyogenes growth in kanamycin (SK-promoter or general growth effect); BacTiter-Glo, 6 h; inhibition, % at 7.5 µM; 1.3% of 300,000 active; AID 1662;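 active = mean replicate score, as percent of positive control median, at least 50; inconclusive = mean below 50 but one replicate at or above 50; inactive = mean and every replicate below 50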;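 also: strain carries kanamycin resistance gene driven by streptokinase promoter and grows in 40 µg/ml kanamycin; loss of luminescence reflects streptokinase promoter inhibition or plain growth inhibition; 0% = median of DMSO wells and 100% = positive control at its reference dose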
Mdm2-MdmX conf = human Mdm2/MdmX binding inhibition, confirmed; luminescent assay; shares compounds with Mdm2 MdmX PPI; 55% of 10,000 active; inhibition, % at 8 µM; in the data active = inhibition above about 40%
Full FLuc ctr = counter-screen for Mdm2/MdmX inhibitors: full-length luciferase. AID 504607. SaOS-2 full-length luciferase counterscreen, luminescence. shares compounds with Mdm2 MdmX PPI. inhibition, % at 8 µM. 77% of 6,200 active;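 active = mean inhibition at 8 µM reaching about 37%, which flags the compound as non-specific, limit read from the data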;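 also: p53-null SaOS-2 cells with luciferase driven by a doxycycline-inducible promoter; compound on cells about two nights before reading with doxycycline added after day one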
* = called active by the depositor; ? = inconclusive; . = no result given; ! = a repeat was not active. An excerpt weighted towards active compounds, which were near 5.7% of everything screened.

SMILES	Beta apoptosis	T cruzi repl	Mdm2 MdmX PPI	Calb FLC	CSC inhib	SKKanGAS inh	Mdm2-MdmX conf	others
Cc1cc(S(=O)(=O)N2CCCC(C)C2)ccc1-n1cnnn1 (stereo not drawn)	-1	12	25	-7	-15	3	.
CS(=O)(=O)c1ccc(Cl)c(NC(=O)c2cc(=O)[nH]c3ccc(S(=O)(=O)N4CCOCC4)cc23)c1	-2	0	9	-9	-3	0	.
Cc1c(C(=O)NCc2ccc3c(c2)OCO3)oc2ccc(Br)cc12	-7	-11	73*	-15	5	11	7
Cc1[nH]c2ccccc2c1/C=N/Nc1nc(Nc2ccccc2)nc(N2CCOCC2)n1	12	51	58*	33	33	5	30
CC(=O)NCCC(=O)NCc1ccc(F)cc1	-7	3	-24	7	11	-3	.
CN1CCN(S(=O)(=O)c2ccc(Br)c3ccccc23)CC1	0	7	9	0	-27	8	.
O=C(CCCl)Nc1nc2c(s1)CCc1ccccc1-2	18	2	68*	.	47	23	62*	Full FLuc ctr=25
Cc1ccc(C(=O)NNS(=O)(=O)c2ccc(F)cc2)cc1	-7	-3	-1	-7	-7	-4	.
CCC(C)(C)C1CCC(NC(=O)c2ccc(S(=O)(=O)N3CCOCC3)cc2)CC1 (stereo not drawn)	4	.	-17	.	59	.	.
O=C(Nc1ccccc1)Nc1ccc(Cl)c([N+](=O)[O-])c1	45	35	80*	38	-7	9	50*	Full FLuc ctr=43*
Cc1sc2nc(CSc3ccccc3)nc(N3CCC(C(N)=O)CC3)c2c1C	0	19	-2	-8	20	0	.
CCOC(=O)c1c(-c2cccs2)csc1NC(=O)COC(=O)c1c(C)noc1C	9	17	-8	30	11	9	.
Cc1ccccc1Cn1cc(NC(=O)c2cc(-c3ccco3)on2)cn1	8	10	0	2	61	3	.
O=C(O)C(F)=C1c2ccccc2-c2ccccc21	-4	-13	-6	-1	-4	-8	.
CN(C(=O)COC(=O)/C=C/c1ccc(C(F)(F)F)cc1)c1c(N)n(Cc2ccccc2)c(=O)[nH]c1=O	2	-8	-14	3	.	1	.
O=C(CN(c1cccc(C(F)(F)F)c1)S(=O)(=O)c1ccc(Cl)c([N+](=O)[O-])c1)NCc1ccccc1	-8	-8	82*	3	85*	3	40*	Full FLuc ctr=59*
COc1cc2c(cc1OC)C(COc1ccc(F)cc1)N(C(C)=O)CC2 (stereo not drawn)	-5	0	-1	5	-13	0	.
CCN(CC)S(=O)(=O)c1cccc(C(=O)N/N=C/c2ccccc2OCC(=O)O)c1	-7	-11	-14	-6	-23	1	.
O=C(O)CSc1nnc(NC(=O)c2ccc3c(c2)OCO3)s1	-11	-8	10	?	-16	-14	.
CC(Sc1nnc(Cc2cccs2)n1C1CC1)C(=O)NC1CCS(=O)(=O)C1 (stereo not drawn)	.	.	0	.	.	.	.
CCOC(=O)C1=C(COCCN)NC(C)=C(C(=O)OC)C1c1ccccc1Cl (stereo not drawn)	-3	46	62*!	-4	11	2	21
CC(=O)Nc1ccc(C(=O)OCCc2ccccc2)cc1	-6	7	-38	-5	-8	-5	.
O=C(NCC(c1cccs1)N1CCOCC1)c1cn(-c2ccccc2)nc1-c1ccc(Cl)cc1 (stereo not drawn)	11	22	63*	-1	20	16	25
CCCNC(=O)c1nnsc1S(=O)(=O)c1ccc(Cl)cc1	.	.	96*	.	.	.	100*	Full FLuc ctr=51*
NCCc1c(-c2ccccc2)n(-c2ccccc2)c2ccccc12	.	64*	61*	-1	.	-1	53*	Full FLuc ctr=71*
SMILES	Beta apoptosis	T cruzi repl	Mdm2 MdmX PPI	Calb FLC	CSC inhib	SKKanGAS inh	Mdm2-MdmX conf	others
Cn1ncc2c(Nc3ccccc3Cl)nc(Nc3ccccc3Cl)nc21	3	24	54*	-17	7	9	7
CC(C)n1cc(/C=C/c2cc[n+](C)cc2)c2ccccc21	.	45	63*	87*	.	-3	25
Cc1cccc(Nc2nc(N)nc(CN3CCN(C)CC3)n2)c1	-3	-14	-4	-2	-5	-1	.
C[C@]12CCC3C(CC[C@H]4CCCC[C@]34C)C1CC[C@@]2(O)CNCCO (stereo partly drawn)	2	14	98*	1	6	14	79*	Full FLuc ctr=42*
O=C(O)C1CCN(C(=O)c2ccc3c(c2)OCO3)CC1	-2	-15	1	-6	4	3	.
CCOc1ccccc1NC(=O)CN(c1ccc(OC)cc1)S(=O)(=O)c1c(C)noc1C	7	-7	58*	2	58	0	56*	Full FLuc ctr=60*
CCN(c1ccccc1)S(=O)(=O)c1cc(C(=O)OC2CCOC2=O)ccc1C (stereo not drawn)	4	.	2	.	.	.	.
COC(=O)c1ccc2c(c1)NC(=O)c1ccccc1S2	-7	-14	-1	1	-21	-5	.
CCCCSc1nc(N)c(C#N)c(-c2cccs2)c1C#N	5	27	16	29	-4	13	.
OC(CNCc1ccco1)Cn1c2ccc(Br)cc2c2cc(Br)ccc21 (stereo not drawn)	3	42	75*	5	106*	52*	31	Full FLuc ctr=70*
Cc1ccccc1C(=O)N1CCN(c2ccc(NC(=S)NC(=O)c3ccco3)cc2)CC1	-2	13	39	.	3	8	.
CCN(CC)CCNC(=O)c1ccc2c(c1NCCO)C(=O)c1ccccc1C2=O	116*	9	91*	-4	55	51*	84*	Full FLuc ctr=4
N/C(=N\OC(=O)c1ccc([N+](=O)[O-])cc1)c1ccc(Br)cc1	0	5	-24	4	-5	-5	.
Fc1ccc(NC(=S)Nc2ccc(F)c(Cl)c2)cc1Cl	37	35	64*	5	2	64*	28
C#CCOCCOCCOCCNc1nc(N2CCN(C(=O)CCCCCCCCCCNC(=O)[C@H](CCCCN)n3cc(C)nn3)CC2)nc(N2CCN(C(=O)CCCCCCCCCCNC(=O)[C@@H]([C@H](C)O)n3cc(C)nn3)CC2)n1	10	.	78*	.	-7	.	4
COc1ccc(CN(C(=O)c2cc(=O)c3ccccc3o2)C2CCS(=O)(=O)C2)cc1 (stereo not drawn)	.	-16	48	-10	.	-4	.
O=C(Nc1cccc(-c2csc(Nc3ccc(Cl)cc3)n2)c1)c1cc([N+](=O)[O-])cc(C(F)(F)F)c1	32	21	85*	-7	108*	?	28
O=C(NC1CC2CCC(C1)N2Cc1ccccc1)c1ccccc1Br (stereo not drawn)	-5	15	-7	-1	-10	2	.
Cc1cc(C)c2c(c1)/C(=C/C(=O)c1ccc(Br)s1)C(=O)N2	-6	46	96*	?	?	1	41*	Full FLuc ctr=87*
CCOc1ccc(OCCC(=O)OCC(=O)Nc2cc(OCC)c(N3CCOCC3)cc2OCC)cc1	-38	7	50*	-10	.	-1	44*	Full FLuc ctr=54*
Cc1nn(-c2ccccc2)c(C)c1NC(=O)COC(=O)c1ccc(Cl)c(S(N)(=O)=O)c1	3	-14	19	9	-17	-1	.

Screens deposited in PubChem BioAssay by several laboratories.
